According to publication PMC7347020 (Science (New York, N.Y.), 2020):
Where two headings read alike, the source gives them in different places.

Assays:
[1] = molecular target: T1, PARP-1 (Homo sapiens, UniProt P09874); experiment: Classification of PARPi by allosteric effects; settings: based on HXMS and DNA binding studies
[2] = system: CATΔHD; settings: cited from earlier work
[3] = molecular target: T1, PARP-1; experiment: FP DNA binding affinity of PARP-1 for SSB-DNA
[4] = molecular target: T1, PARP-1; experiment: SPR dissociation kinetics of PARP-1 from SSB-DNA; assay type: binding
[5] = molecular target: WT PARP-1 (Homo sapiens, UniProt P09874); experiment: FP DNA competition; assay type: binding; settings: WT PARP-1, with or without inhibitor
Chain of WT PARP-1 (P09874 whole entry): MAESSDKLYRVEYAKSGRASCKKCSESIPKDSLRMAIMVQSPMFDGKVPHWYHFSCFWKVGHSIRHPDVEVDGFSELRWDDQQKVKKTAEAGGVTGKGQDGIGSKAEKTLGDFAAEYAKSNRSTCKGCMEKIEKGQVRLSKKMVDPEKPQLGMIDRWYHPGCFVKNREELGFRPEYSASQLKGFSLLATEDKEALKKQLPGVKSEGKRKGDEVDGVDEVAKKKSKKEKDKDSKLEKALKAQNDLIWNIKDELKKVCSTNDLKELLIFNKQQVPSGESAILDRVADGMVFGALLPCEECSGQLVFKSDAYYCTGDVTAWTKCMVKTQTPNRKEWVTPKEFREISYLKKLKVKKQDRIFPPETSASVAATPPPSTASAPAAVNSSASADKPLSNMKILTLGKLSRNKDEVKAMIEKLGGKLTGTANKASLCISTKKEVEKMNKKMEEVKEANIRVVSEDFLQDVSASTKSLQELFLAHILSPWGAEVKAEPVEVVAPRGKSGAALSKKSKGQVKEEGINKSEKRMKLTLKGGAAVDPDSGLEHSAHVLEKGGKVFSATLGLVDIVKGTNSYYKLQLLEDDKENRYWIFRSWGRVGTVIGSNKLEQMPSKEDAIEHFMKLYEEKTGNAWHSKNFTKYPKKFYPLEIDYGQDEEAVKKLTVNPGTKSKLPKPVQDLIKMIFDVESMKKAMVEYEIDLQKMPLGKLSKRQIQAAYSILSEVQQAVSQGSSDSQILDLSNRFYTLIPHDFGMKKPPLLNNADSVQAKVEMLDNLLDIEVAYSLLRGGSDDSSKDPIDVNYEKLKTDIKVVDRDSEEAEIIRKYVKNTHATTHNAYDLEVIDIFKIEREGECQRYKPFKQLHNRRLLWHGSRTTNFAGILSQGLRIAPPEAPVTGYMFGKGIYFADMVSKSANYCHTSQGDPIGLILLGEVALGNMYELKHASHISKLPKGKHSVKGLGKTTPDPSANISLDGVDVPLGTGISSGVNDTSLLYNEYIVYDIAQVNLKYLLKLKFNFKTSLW

[6] = molecular target: T2, PARP-1 W318R (Homo sapiens, UniProt P09874, W318R); experiment: FP DNA competition, W318R mutant; assay type: binding
T2 sequence (P09874 whole entry W318R): as the sequence (P09874 whole entry) above, with W318R counted along it
Procedure, shortened: (§1)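 Fluorescence polarization competition used FAM-labeled SSB-DNA bound by the PARP-1 variant, challenged with unlabeled SSB-DNA, with or without test compound.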

[7] = molecular target: T3, PARP-1 R591C (Homo sapiens, UniProt P09874, R591C); experiment: FP DNA competition, R591C mutant; assay type: binding
T3 sequence (P09874 whole entry R591C): as the sequence (P09874 whole entry) above, with R591C counted along it
Procedure, shortened: as §1

[8] = molecular target: T4, PARP-1 D766/770A (Homo sapiens, UniProt P09874, D766A/D770A); experiment: FP DNA competition, D766/770A mutant; assay type: binding
T4 sequence (P09874 whole entry D766A/D770A): as the sequence (P09874 whole entry) above, with D766A, D770A counted along it
Procedure, shortened: as §1

[9] = molecular target: PARP-1 CAT (Homo sapiens, UniProt P09874); experiment: DSF thermal stability, CAT domain; assay type: binding
Chain of PARP-1 CAT (P09874 661-1014 limits assumed): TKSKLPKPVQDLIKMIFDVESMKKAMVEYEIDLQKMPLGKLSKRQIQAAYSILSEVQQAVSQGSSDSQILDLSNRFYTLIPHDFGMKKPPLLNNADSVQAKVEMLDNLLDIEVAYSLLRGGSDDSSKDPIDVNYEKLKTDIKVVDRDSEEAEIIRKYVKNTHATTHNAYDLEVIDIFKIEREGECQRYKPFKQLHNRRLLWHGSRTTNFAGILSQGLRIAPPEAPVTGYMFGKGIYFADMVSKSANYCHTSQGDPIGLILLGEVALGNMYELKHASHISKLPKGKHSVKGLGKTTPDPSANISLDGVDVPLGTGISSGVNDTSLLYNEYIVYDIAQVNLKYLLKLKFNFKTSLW
Procedure, shortened: (§2)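 Protein melting temperature was measured by differential scanning fluorimetry with and without test compound. ΔTM was taken as TM with compound minus TM without compound.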

[10] = system: CATΔHD; experiment: DSF thermal stability, CATΔHD; assay type: binding
Procedure, shortened: as §2

[11] = molecular target: T1, PARP-1; experiment: HXMS of WT PARP-1/SSB-DNA complex; settings: PARP-1/SSB-DNA complex with versus without inhibitor
[12] = molecular target: T2, PARP-1 W318R; experiment: HXMS of PARP-1 W318R/SSB-DNA; settings: W318R mutant
[13] = molecular target: T3, PARP-1 R591C; experiment: HXMS of PARP-1 R591C/SSB-DNA; settings: R591C mutant
[14] = molecular target: T4, PARP-1 D766/770A; experiment: HXMS of PARP-1 D766/770A/SSB-DNA; settings: D766/770A mutant
Procedure, shortened: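 PARP-1 (2.6 μM) was mixed with SSB-DNA (5 μM) and, where applicable, inhibitor (5.2 μM). Deuterium on-exchange ran at RT in 10 mM HEPES pD 7.0, 150 mM NaCl (final 75% D2O). Samples were quenched in ice-cold buffer, frozen in liquid nitrogen, pepsin-digested, separated on C18 and analysed by electrospray MS for per-peptide deuteration.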

[15] = molecular target: T1, PARP-1; settings: cited from earlier work
[16] = molecular target: T1, PARP-1; experiment: PARP-1 catalytic inhibition; assay type: biochemical; settings: catalytic inhibitory potency; not shown
[17] = system: MMS-treated CAPAN-1 cells; experiment: Chromatin fractionation assay; assay type: cell-based; settings: 1, 10 and 25 μM, 0.01% MMS
Procedure, shortened: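 Chromatin fractionation measured chromatin-bound PARP-1 in cells exposed to 0.01% MMS, with or without test compound.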

[18] = system: ADP-ribosylation activity in cells; experiment: Measurement of PAR in cells; assay type: cell-based; settings: 0.01, 0.1, 1 and 10 μM, 0.01% MMS
Procedure, shortened: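 Cells were co-treated with test compound and 0.01% MMS. Cellular poly(ADP-ribose) was detected by western blot with an anti-pan-ADP-ribose binding reagent.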

[19] = system: CAL51 PARP-1−/− cells transfected with PARP-1-GFP; experiment: Microirradiation assay, PARP-1-GFP residence at DNA damage sites; assay type: cell-based
[20] = system: CAPAN-1 cells; experiment: Cell survival assay, CAPAN-1; assay type: cell-based; settings: cell survival experiment
[21] = system: SUM149PT-BRCA1mut and SUM149PT-BRCA1rev cells; experiment: Cell survival assay, SUM149PT-BRCA1mut versus SUM149PT-BRCA1rev; assay type: cell-based
[22] = system: parental or PARP-1−/− cells; experiment: Survival assay, parental or PARP-1−/− cells; assay type: cell-based; settings: low concentrations; parental versus PARP-1−/−
[23] = system: MMS-treated CAPAN-1 cells; settings: cited from earlier work

T1 sequence (P09874 whole entry): as the sequence (P09874 whole entry) above

SMILES: NC(=O)c1cccc([C@@H]2O[C@H](COP(=O)(O)OP(=O)(O)OC[C@H]3O[C@@H](n4cnc5c(N)ncnc54)[C@H](O)[C@@H]3O)[C@@H](O)[C@H]2O)c1 [BAD, benzamide adenine dinucleotide]
- PARPi type by allosteric effect [1]: Type I
- binding to CAT versus CATΔHD [2]: only bind to CATΔHD

SMILES: Nc1ncnc2c1ncn2[C@@H]1O[C@H](C(=O)N2CCN(CC(=O)Nc3cccc4c3CNC4=O)CC2)[C@@H](O)[C@H]1O [EB-47]
- influence on PARP-1 SSB DNA binding affinity (in words) [3]: large increase in SSB DNA binding affinity
- influence on dissociation (kd) of PARP-1 from a DNA break (in words) [4]: markedly slowed release from DNA
- PARP-1 retention on SSB-DNA [5]: increased the retention of WT PARP-1 on DNA
- PARP-1 retention on SSB-DNA [6]: unaffected
- PARP-1 retention on SSB-DNA [7]: unaffected
- PARP-1 release from / retention on a DNA break [8]: insensitive
- binding to PARP-1 CAT [9]: bound
- binding to CATΔHD [10]: bound
- allosteric effect on PARP-1 (HX changes) [11]: highly localized destabilization of the helical domain (HD)
- allosteric effect on PARP-1 (HX changes) [12]: destabilization of the αB and αF helices of the HD
- allosteric effect on PARP-1 (HX changes) [13]: destabilization of the αB and αF helices of the HD
- allosteric effect on PARP-1 (HX changes) [14]: no longer influenced PARP-1 allostery
- PARPi type by allosteric effect [1]: Type I
- affinity for PARP-1 [15]: nM range

SMILES: NC(=O)c1ccc[n+]([C@@H]2O[C@H](COP(=O)([O-])OP(=O)(O)OC[C@H]3O[C@@H](n4cnc5c(N)ncnc54)[C@H](O)[C@@H]3O)[C@@H](O)[C@H]2O)c1 [NAD^+]
- binding to CAT versus CATΔHD [2]: only bind to CATΔHD

SMILES: COC(=O)c1cnc(N2CCN(C(=O)c3ccc(-c4nc5c(C(N)=O)cccc5[nH]4)cc3)CC2)nc1 [UKTT15]
- IC50 [16]: 2.6 nM
- increase in PARP-1 affinity for DNA relative to no inhibitor ([3]; WT PARP-1): 3.5 fold
- PARP-1 retention on SSB-DNA [5]: strong PARP-1 retention on a DNA break
- PARP-1 release from / retention on a DNA break [8]: still retained on DNA
- allosteric effect on PARP-1 (HX changes) [11]: profound changes to the HX behavior of PARP-1
- PARPi type by allosteric effect [1]: Type I
- PARP-1 trapping on DNA in cells [17]: increased ability to trap PARP-1 on DNA
- inhibition of ADP-ribosylation activity in cells (PAR levels) [18]: not better than veliparib
- PARP-1-GFP residence time at sites of UV laser-induced damage [19]: increase in the PARP-1-GFP residence time
- killing of CAPAN-1 cells [20]: more efficient than veliparib
- BRCA selectivity of cell killing [21]: killing of the SUM149-BRCA1mut cells at a lower concentration compared to the SUM149PT-BRCA1rev cells
- PARP-1 dependence of cell killing [22]: required PARP-1 expression

SMILES: NC(=O)c1cccc2cn(-c3ccc([C@@H]4CCCNC4)cc3)nc12 [niraparib]
- decrease in PARP-1 SSB DNA binding affinity [3]: 3–5 fold
- influence on dissociation (kd) of PARP-1 from a DNA break (in words) [4]: slightly accelerated release
- allosteric effect on PARP-1 (HX changes) [11]: stronger allosteric effects to the HD
- PARPi type by allosteric effect [1]: Type III

SMILES: CNCc1ccc(-c2[nH]c3cc(F)cc4c3c2CCNC4=O)cc1 [rucaparib]
- decrease in PARP-1 SSB DNA binding affinity [3]: 3–5 fold
- influence on dissociation (kd) of PARP-1 from a DNA break (in words) [4]: slightly accelerated release
- allosteric effect on PARP-1 (HX changes) [11]: stronger allosteric effects to the HD
- PARPi type by allosteric effect [1]: Type III

SMILES: Cn1ncnc1[C@H]1c2n[nH]c(=O)c3cc(F)cc(c23)N[C@@H]1c1ccc(F)cc1 [talazoparib]
- PARP-1 trapping in cells [23]: most efficient trapper of the clinical inhibitors

SMILES: C[C@]1(c2nc3c(C(N)=O)cccc3[nH]2)CCCN1 [veliparib]
- decrease in PARP-1 SSB DNA binding affinity [3]: 3–5 fold
- influence on dissociation (kd) of PARP-1 from a DNA break (in words) [4]: slightly accelerated release
- PARP-1 retention on SSB-DNA [5]: not significant
- allosteric effect on PARP-1 (HX changes) [11]: stronger allosteric effects to the HD
- PARPi type by allosteric effect [1]: Type III
- PARP-1 trapping in cells ([23]; chromatin fractionation): poor PARP-1 trapper
